{"source": "paper PMC6420784", "about": "(Clinical lung cancer, 2018)", "key": {"[1]": {"test": "Plasma pharmacokinetics of momelotinib and M-21", "assay_type": "in vivo, human", "settings": "for Cmax and AUCtau with b.i.d. dosing: across 100 mg and 150 mg dose levels (dose levels 2B, 3, and I); for dose proportionality of Cmax and AUCtau: day 15 of cycle 1, between dose level 1 (100 mg q.d.) and dose level 2A (200 mg q.d.); for Cmax / Tmax / half-life: human, oral; for Cmax: mean (%CV); for Cmax / Tmax / half-life / AUCtau, mean (%CV): momelotinib in plasma; for Tmax: median (Q1, Q3); for half-life: t1/2, median (Q1, Q3)"}, "[2]": {"system": "patients with KRAS-mutated metastatic NSCLC", "test": "Phase Ib safety: adverse events, dose-limiting toxicities, MTD", "assay_type": "in vivo, human", "settings": "for patients with AEs leading to dose interruptions or dose modifications: all dose levels, of the named drug", "procedure,_shortened": "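Two 3 + 3 escalations. First, JAK/TBK1 inhibitor 100–200 mg q.d. or b.i.d. with MEK1/2 inhibitor 1.0 mg q.d. (level −1: 100 mg with 0.5 mg). Then MEK inhibitor 1.5 and 2.0 mg q.d. at the other drug's MTD. DLTs scored over the first 28-day cycle. MTD was the level below that with ≥2 DLTs. AEs recorded from first dose to 30 days post-dose, coded by MedDRA 19.1 and graded by CTCAE 4.03.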"}, "[3]": {"system": "KRAS-mutated metastatic NSCLC", "test": "Phase Ib efficacy: tumor response per RECIST, PFS, OS", "assay_type": "in vivo, human", "settings": "all 21 patients, n = 10", "procedure,_shortened": "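Open-label, nonrandomized phase Ib in platinum-treated, refractory KRAS-mutated metastatic NSCLC (ECOG 0–1, measurable disease). Patients dosed until progression, unacceptable toxicity, consent withdrawal or refusal. CT at baseline and every 8 weeks, scored by RECIST 1.1. DCR at week 8 (CR+PR+SD) and ORR (CR+PR) given per dose level with Clopper–Pearson 90% CIs. PFS and OS by Kaplan–Meier. All enrolled patients analysed.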"}, "myelofibrosis patients": {"system": "myelofibrosis patients", "settings": "once daily (q.d.), previously established; cited from earlier work"}, "[4]": {"system": "previously treated KRAS-mutated advanced NSCLC", "settings": "single-agent trametinib 2.0 mg q.d., 10 of 86 patients; cited from earlier work"}, "[5]": {"settings": "plasma, day 15 of cycle 1, M1: momelotinib 100 mg q.d. with trametinib 1.0 mg q.d."}, "[6]": {"settings": "plasma, day 15 of cycle 1, M2A: momelotinib 200 mg q.d. with trametinib 1.0 mg q.d."}, "[7]": {"settings": "plasma, day 15 of cycle 1, M2B: momelotinib 100 mg b.i.d. with trametinib 1.0 mg q.d."}, "[8]": {"settings": "plasma, day 15 of cycle 1, M3: momelotinib 150 mg b.i.d. with trametinib 1.0 mg q.d."}, "[9]": {"settings": "plasma, day 15 of cycle 1, TI: momelotinib 150 mg b.i.d. with trametinib 1.5 mg q.d."}}, "note": "Values joined by “and” are separate entries in the source; they are usually repeats but may differ in a detail not shown here. Equal values may be shown once. Marks after values point to notes of the source that are not given here."}
{"smiles": "N#CCNC(=O)c1ccc(-c2ccnc(Nc3ccc(N4CCOCC4=O)cc3)n2)cc1", "note": "[M-21]", "values": [{"measurement": "Cmax and AUCtau with b.i.d. dosing", "setting": "[1]", "value": "similar"}, {"measurement": "dose proportionality of Cmax and AUCtau", "setting": "[1]", "value": "more than dose-proportional increases"}, {"measurement": "M-21/Momelotinib Ratio, AUCtau, mean (%CV)", "setting": "[1]; [5]", "value": "2.6 (44.6)"}, {"measurement": "M-21/Momelotinib Ratio, Cmax, mean (%CV)", "setting": "[1]; [5]", "value": "2.2 (52.0)"}, {"measurement": "M-21/Momelotinib Ratio, AUCtau, mean (%CV)", "setting": "[1]; [6]", "value": "1.7 (52.8)"}, {"measurement": "M-21/Momelotinib Ratio, Cmax, mean (%CV)", "setting": "[1]; [6]", "value": "1.2 (47.2)"}, {"measurement": "M-21/Momelotinib Ratio, Cmax, mean (%CV)", "setting": "[1]; [7]", "value": "1.7 (38.3)"}, {"measurement": "M-21/Momelotinib Ratio, AUCtau, mean", "setting": "[1]; plasma, day 15 of cycle 1, M2B: momelotinib 100 mg b.i.d. with trametinib 1.0 mg q.d., n = 1", "value": "2.7^c"}, {"measurement": "M-21/Momelotinib Ratio, AUCtau, mean (%CV)", "setting": "[1]; [8]", "value": "1.3 (40.3)"}, {"measurement": "M-21/Momelotinib Ratio, Cmax, mean (%CV)", "setting": "[1]; [8]", "value": "1.3 (25.8)"}, {"measurement": "M-21/Momelotinib Ratio, AUCtau, mean (%CV)", "setting": "[1]; [9]", "value": "1.4 (20.6)"}, {"measurement": "M-21/Momelotinib Ratio, Cmax, mean (%CV)", "setting": "[1]; [9]", "value": "1.1 (13.7)"}]}
{"smiles": "N#CCNC(=O)c1ccc(-c2ccnc(Nc3ccc(N4CCOCC4)cc3)n2)cc1", "note": "[Momelotinib, momelotinib]", "values": [{"measurement": "patients who discontinued because of AEs", "setting": "[2]; all 21 patients, n = 9", "value": 42.9, "unit": "%"}, {"measurement": "patients with AEs leading to dose interruptions or dose modifications", "setting": "[2]", "value": 47.6, "unit": "%"}, {"measurement": "maximum tolerated dose (MTD) of momelotinib", "setting": "[2]; b.i.d., in combination with trametinib 1.0 mg q.d. (dose level M3)", "value": 150, "unit": "mg"}, {"measurement": "patients who discontinued because of PD", "setting": "[3]", "value": 47.6, "unit": "%"}, {"measurement": "Cmax and AUCtau with b.i.d. dosing", "setting": "[1]", "value": "similar"}, {"measurement": "dose proportionality of Cmax and AUCtau", "setting": "[1]", "value": "more than dose-proportional increases"}, {"measurement": "maximum momelotinib plasma concentrations", "setting": "[1]; discussion summary", "value": "approximately 300 ng/mL"}, {"measurement": "maximum momelotinib plasma concentrations", "setting": "[1]; equal to approximately 300 ng/mL", "value": 0.72, "unit": "µmol/L"}, {"measurement": "Cmax", "setting": "[1]; [5]", "value": 136, "unit": "ng/mL"}, {"measurement": "Cmax", "setting": "[1]; [6]", "value": 572, "unit": "ng/mL"}, {"measurement": "Cmax", "setting": "[1]; [7]", "value": 318, "unit": "ng/mL"}, {"measurement": "Cmax", "setting": "[1]; [8]", "value": 290, "unit": "ng/mL"}, {"measurement": "Cmax", "setting": "[1]; [9]", "value": 359, "unit": "ng/mL"}, {"measurement": "Tmax", "setting": "[1]; [5]", "value": 1.9, "unit": "h"}, {"measurement": "Tmax", "setting": "[1]; [6]", "value": 2, "unit": "h"}, {"measurement": "Tmax", "setting": "[1]; [7]", "value": 0.9, "unit": "h"}, {"measurement": "Tmax", "setting": "[1]; [8]", "value": 1.1, "unit": "h"}, {"measurement": "half-life", "setting": "[1]; [5]", "value": 6.9, "unit": "h"}, {"measurement": "half-life", "setting": "[1]; [6]", "value": 8.7, "unit": "h"}, {"measurement": "half-life", "setting": "[1]; [7]", "value": 8.3, "unit": "h"}, {"measurement": "half-life", "setting": "[1]; [8]", "value": 6.1, "unit": "h"}, {"measurement": "AUCtau, mean (%CV)", "setting": "[1]; day 15 of cycle 1, M1: momelotinib 100 mg q.d. with trametinib 1.0 mg q.d.", "value": "774.3 (47.1) ng/mL/h"}, {"measurement": "AUCtau, mean (%CV)", "setting": "[1]; day 15 of cycle 1, M2A: momelotinib 200 mg q.d. with trametinib 1.0 mg q.d.", "value": "3901.9 (48.2) ng/mL/h"}, {"measurement": "AUCtau, mean (%CV)", "setting": "[1]; day 15 of cycle 1, M2B: momelotinib 100 mg b.i.d. with trametinib 1.0 mg q.d.", "value": "2568.3 (53.0) ng/mL/h"}, {"measurement": "AUCtau, mean (%CV)", "setting": "[1]; day 15 of cycle 1, M3: momelotinib 150 mg b.i.d. with trametinib 1.0 mg q.d.", "value": "2214.1 (71.5) ng/mL/h"}, {"measurement": "AUCtau, mean (%CV)", "setting": "[1]; day 15 of cycle 1, TI: momelotinib 150 mg b.i.d. with trametinib 1.5 mg q.d.", "value": "1871.1 (8.2) ng/mL/h"}, {"measurement": "MTD of momelotinib as a single agent", "setting": "myelofibrosis patients", "value": 200, "unit": "mg"}]}
{"smiles": "CC(=O)Nc1cccc(-n2c(=O)n(C3CC3)c(=O)c3c(Nc4ccc(I)cc4F)n(C)c(=O)c(C)c32)c1", "note": "[trametinib]", "values": [{"measurement": "patients with AEs leading to dose interruptions or dose modifications", "setting": "[2]", "value": 52.4, "unit": "%"}, {"measurement": "maximum tolerated dose (MTD) of trametinib", "setting": "[2]; q.d., in combination with momelotinib 150 mg b.i.d. (dose level M3)", "value": "1.0 mg and 1 mg"}, {"measurement": "PR", "setting": "[4]", "value": 11.6, "unit": "%"}]}
